# Screening data from PubChem.
# HSP90 inh = inhibitors of HSP90 luciferase refolding in rabbit reticulocyte lysate. luciferase refolding luminescence, 3 h. inhibition, % at 5.6 µM. actives 0.91% (n = 290,000);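 active means inhibition above the screen-wide mean plus 3 SD, computed separately per campaign, cut at about 16% in these data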;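 further: 0% = DMSO wells and 100% = 60 µM geldanamycin wells; inhibitors lower the luminescence because luciferase stays unfolded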
# HCV core dimer = HCV core protein dimerization inhibition; inhibition, % at 5 µM; TR-FRET GST/Flag-core106 dimerization, 1536-well; actives 0.33% (n = 300,000);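 active means inhibition above the mean of all tested compounds plus 3 SD, set per screening campaign, cut at about 45% in these data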
#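 Assay system: Tagged HCV core106 pair (GST and Flag) | Buffer or medium: KF-containing HEPES buffer, pH 7.45, DTT, CHAPS, BSA | Also added: Eu donor and XL665 acceptor anti-tag antibodies | Dosing: One concentration, 5 µM, in 0.5% DMSO | Timing: 4 h at 22.5 °C | Technique: TR-FRET 671 and 617 nm emission | Repeats: Singlicate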
# DNA FID counter-1 = counter-screen for HCV NS3 helicase inhibitors: DNA intercalator displacement | actives 0.17% (n = 290,000) | DNA fluorescent intercalator displacement, fluorescence | inhibition, % at 7.9 µM;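 further: 0% = vehicle and 100% = reference compound; higher means more ethidium bromide displaced from hairpin DNA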
# NS3 helicase inh = HCV NS3 helicase inhibition; inhibition, % at 10.9 µM; NS3 helicase DNA unwinding, Cy5 molecular beacon fluorescence; AID 1800; actives 0.56% (n = 290,000);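 active means inhibition above the mean of all tested compounds plus 3 SD, set per campaign, cut at about 35% in these data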;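 further: 0% = DMSO wells and 100% = thioflavine S control wells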
#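 Assay system – hepatitis C virus NS3 helicase domain fragment enzyme · Buffer or medium – MOPS pH 6.5, MgCl2, DTT, Tween20, BSA · Reagent – Cy5/quencher beacon DNA duplex and ATP to start · Compound – single 10.9 µM dose · Timing – 1 h at 25 °C · Technique – Cy5 beacon fluorescence read at start and 1 h · Measure – % inhibition of unwinding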
# HSF1 activator = increases HSF-1 driven luciferase reporter signal; NIH3T3-HGL HSF-1 luciferase reporter, MG132, 8 h; 100% = twice DMSO control signal; activation, % at 9 µM; actives 1.7% (n = 300,000); AID 504408;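 active means mean replicate activation of at least 50% with a set share of replicates each reaching 50%; inconclusive means only one of those two conditions met; inactive means mean below 50% and too few replicates reaching it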;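 further: 0% = median of the neutral control wells and 100% = twice that signal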
# HSF1 inh = HSF1 inhibition | NIH3T3-HGL HSE-luciferase, MG132-induced, luminescence 8 h; stronger effect = lower value | activity change, negative = inhibition, % at 7.5 µM (by protocol) | actives 0.77% (n = 300,000) | AID 2098;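 active means more than half of replicate wells show activity change below -50%, luminescence cut by over half; inconclusive means some wells, but at most half, below -50%; inactive means no replicate well below -50%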;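 further: luciferase reports HSF-1 transcriptional activity via heat shock element; 0% = median of DMSO wells and -100% = zero luminescence signal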
# HSP90 inh confirm = HSP90 inhibition, confirmation assay; AID 1846; shares compounds with HSP90 inh; actives 64% (n = 2,300); inhibition, % at 5.9 µM; rabbit reticulocyte lysate, luciferase refolding luminescence, 3 h; in the data active means inhibition above about 18%;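 further: 0% = vehicle wells and 100% = reference inhibitor wells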
# luciferase ctr = blocks native firefly luciferase in HSP90 counter-screen | actives 48% (n = 2,300) | shares compounds with HSP90 inh | AID 1847 | purified native firefly luciferase, luminescence | inhibition, % at 5.9 µM;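 active means inhibition above the mean inhibition of all tested sample wells plus 3 SD, cut at about 10% in these data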;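 further: 0% = DMSO with luciferase and 100% = wells lacking luciferase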
# Target sequence (P08659 whole entry, looked up): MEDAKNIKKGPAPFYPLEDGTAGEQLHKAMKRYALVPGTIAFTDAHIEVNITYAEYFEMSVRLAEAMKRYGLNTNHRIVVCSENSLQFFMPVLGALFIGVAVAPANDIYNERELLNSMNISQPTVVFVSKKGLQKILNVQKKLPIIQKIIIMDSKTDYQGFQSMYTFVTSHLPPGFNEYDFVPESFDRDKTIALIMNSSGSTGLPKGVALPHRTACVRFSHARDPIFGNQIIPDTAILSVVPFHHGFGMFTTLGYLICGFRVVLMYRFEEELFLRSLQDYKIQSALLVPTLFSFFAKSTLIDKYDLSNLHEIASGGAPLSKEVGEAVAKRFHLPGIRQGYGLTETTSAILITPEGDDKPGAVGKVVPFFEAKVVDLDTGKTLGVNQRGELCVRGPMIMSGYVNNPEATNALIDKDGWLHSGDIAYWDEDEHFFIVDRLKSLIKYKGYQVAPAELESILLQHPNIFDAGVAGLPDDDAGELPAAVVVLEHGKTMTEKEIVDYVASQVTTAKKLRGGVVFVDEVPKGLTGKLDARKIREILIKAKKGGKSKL
# NS3 helicase cf = HCV NS3 helicase inhibition, confirmation assay; inhibition, % at 10.9 µM; shares compounds with NS3 helicase inh; NS3 helicase DNA unwinding, Cy5 molecular beacon fluorescence; actives 31% (n = 1,600);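 active means inhibition above the mean of all tested compounds plus 3 SD, cutoff set per campaign, cut at about 36% in these data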
# DNA FID counter-2 = counter-screen for HCV NS3 helicase inhibitors: DNA intercalator displacement. shares compounds with NS3 helicase inh. DNA fluorescent intercalator displacement, fluorescence. inhibition, % at 7.9 µM. actives 4% (n = 1,600). AID 1945;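 further: 0% = vehicle and 100% = reference compound; higher means more displacement of ethidium bromide from the DNA hairpin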
# FID counter DR = DNA intercalator displacement in dose response | fluorescent intercalator displacement from DNA, fluorescence | shares compounds with NS3 helicase inh | 120 tested, under 10 active | IC50, µM; call rule not given here
# An asterisk follows results filed as active; ? = inconclusive; / = no result shown. Rows were chosen to be rich in hits. Some 3.9% of all compounds tested hit in one or more screens of this group. Unless noted, no stated cut-off is given here; in the data, active means inhibition above about 37%; inactive means the rest.
SMILES,HSP90 inh,HCV core dimer,DNA FID counter-1,NS3 helicase inh,HSF1 activator,HSF1 inh,NS3 helicase cf,DNA FID counter-2,others
CC(Nc1ccccc1)C(=O)Nc1ccc(F)cc1 (stereo unspecified),6.1,1.1,-3.4,9.1,-24.9,-13.5,/,/,
CC(CCC(=O)O)C1CCC2C3CCC4C[C@H](O)CCC4(C)C3CC(=O)C12C (stereo partly specified),7.5,-0.8,-54.2,40.5*,-12.3,1.9,-21.5,-13.3,
O=C1CSC(=S)N1/N=C/c1ccc(Cl)c([N+](=O)[O-])c1,1.6,64.9*,-1.9,44.1*,-9.7,-2.2,50.8*,7.8,
O=C(CCc1nc2ccccc2c(=O)[nH]1)Nc1ccc(F)c([N+](=O)[O-])c1,3.8,5.1,-17.1,51.6*,23.8,-5.2,-11.2,12.6,
C=CCOc1cccc(C2C(C(=O)c3ccco3)=C(O)C(=O)N2Cc2ccco2)c1 (stereo unspecified),3.5,11.6,-45.7,38.1*,10.3,4.2,23.4,-15.8,
COc1ccc(CCNC(=O)c2cc(COc3c(F)cccc3F)on2)c(OC)c1,3.6,-2.8,-21.0,-13.4,16.9,8.0,/,/,
CCc1ccc(/C=C2\Oc3cc(OC(=O)N4CCOCC4)ccc3C2=O)cc1,-3.1,6.1,-0.9,46.9*,-81.1,-75.8*,-5.6,-16.6,
Cc1nc2cc(NC(=O)CS(=O)(=O)c3ccc(F)cc3)ccc2s1,/,-1.5,/,/,-5.4,3.5,/,/,
Nc1c(C(=O)Nc2ccc(F)cc2)sc2nc(-c3ccco3)ccc12,1.3,40.0,-13.2,40.8*,17.6,6.5,-5.7,9.8,
c1ccc(-c2nnc(-c3ccco3)o2)cc1,-1.9,4.0,-1.9,-0.7,38.5,24.8,/,/,
Cc1sc(NC(=O)/C=C/C(=O)O)c(C(N)=O)c1-c1ccc(C(C)(C)C)cc1,-4.7,8.6,-36.6,36.5*,9.7,11.3,59.5*,-13.8,
Clc1ccc2oc(-c3ccccc3)cc(=NCCCN3CCOCC3)c2c1,1.6,/,-11.3,-2.3,/,/,/,/,
CSc1ccc(/C=N/Nc2cccc(C(=O)O)c2)cc1,25.3*,/,-10.7,38.0*,/,/,76.3*,-5.2,HSP90 inh confirm=86.4*;luciferase ctr=83.6*
Cc1ccc(CN2C(=O)CCC2C(=O)NCCCN2CCCC(C)C2)cc1 (stereo unspecified),-5.0,-1.0,2.0,6.8,-8.2,-5.0,/,/,
OCCN1CCN(C(c2cccs2)c2ccc3cccnc3c2O)CC1 (stereo unspecified),15.2,/,-0.3,15.8,/,/,/,/,
COc1ccc(C(=O)CSc2nc3ccccc3n2CC(=O)c2ccccc2)cc1,2.2,7.0,-14.0,-23.1,-5.1,-5.0,/,/,
COc1ccc(Br)cc1C1CC(=O)N2CN(Cc3ccccc3)CSC2=C1C#N (stereo unspecified),3.3,-0.4,-35.9,50.7*,-5.0,5.4,40.0*,-22.7,
O=C1c2ccccc2-c2onc3ccc(NCc4ccco4)c1c23,2.2,-49.0,-7.5,40.8*,-3.2,2.0,21.1,-88.4,
Cc1ccccc1C(=O)c1cccn1CC(=O)NCc1ccccc1Cl,-4.2,9.1,-38.0,6.7,24.7,12.9,/,/,
COCCn1c(=NC(=O)c2cc(-c3cccs3)nc3ccccc23)sc2cc(S(N)(=O)=O)ccc21,-0.4,-30.6,-8.2,64.4*,26.9,3.7,-2.7,-0.4,
COc1ccc(C(=O)Nc2cc3c4c(c2)C(C)C(=O)N4CCC3)cc1OC (stereo unspecified),/,0.8,/,/,-1.4,3.4,/,/,
Fc1cccc(Cl)c1C1Nc2cccc3cccc(c23)N1,18.6*,9.2,-14.3,45.4*,-0.2,-3.9,-19.8,31.2,HSP90 inh confirm=-2.4;luciferase ctr=-5.4
CS(=O)(=O)N1CC2CCCN2c2ccc(C(F)(F)F)cc21 (stereo unspecified),0.7,6.2,-6.3,-0.8,6.2,-0.1,/,/,
COc1ccc(OC)c(C2CC(=O)N3CN(c4ccccc4F)CSC3=C2C#N)c1 (stereo unspecified),2.0,-7.2,-44.9,40.0*,-10.0,1.6,65.7*,3.4,FID counter DR=>79.4
O=C(CSc1nc2ccccc2c(=O)n1CCCN1CCOCC1)Nc1cccc(S(=O)(=O)N2CCCCCC2)c1,-4.2,3.7,4.2,-79.6,18.2,5.5,/,/,
SMILES,HSP90 inh,HCV core dimer,DNA FID counter-1,NS3 helicase inh,HSF1 activator,HSF1 inh,NS3 helicase cf,DNA FID counter-2,others
CCCCCCOc1ccc(C(=O)O)cc1C#N,1.0,0.6,-25.2,37.7*,30.4,4.8,16.1,-8.2,
Cn1cc(C=C2C(=O)CC(C)(C)CC2=O)c2ccccc21,5.9,-3.5,6.6,37.6*,-6.6,-8.5,-1.0,4.2,
Cc1cccc(C(=O)OCc2cc(=O)oc3c(C)c(C)ccc23)c1O,-0.7,-11.1,-8.1,36.9*,30.9,2.1,-11.3,13.8,
CCC(C)N=CC1=C(O)CC(c2ccccc2)CC1=O (stereo unspecified),4.1,2.4,-9.8,4.6,44.7,21.4,/,/,
CCc1nn(CC(=O)N(C)C2CCCCC2)c(=O)c2cc3cc(C)ccc3n12,8.3,-7.1,-24.5,13.1,-6.4,1.3,/,/,
Cc1nonc1OCCNc1ccc([N+](=O)[O-])cc1,0.7,-7.7,4.0,8.9,3.9,-4.9,/,/,
Cc1ccc(S(=O)(=O)NCCNC(=O)N2CCOCC2)cc1,2.5,-3.6,1.3,6.8,-2.1,-17.8,/,/,
Cc1ccccc1NC(=O)c1onc2c1CCCC2,-0.5,-4.7,-1.5,5.1,43.2,17.3,/,/,
Cc1ccc(/C=N/NC(=O)c2ccncc2)s1,-2.4,-5.5,-3.3,0.0,-0.1,-7.6,/,/,
N#C/C(=C\c1c(Cl)cccc1Cl)c1nc2ccccc2[nH]1,0.8,-1.2,-4.0,-9.9,10.6,1.6,/,/,
CN=c1scc(-c2cccs2)n1/N=C/c1ccc(O)c(O)c1O,24.0*,7.0,-19.0,54.4*,-51.2,?,-8.4,12.6,HSP90 inh confirm=86.8*;luciferase ctr=77.6*
Cc1cc(C2=NNC(=NCc3ccccc3)SC2)c(C)n1-c1c(C)n(C)n(-c2ccccc2)c1=O,6.4,/,-35.3,36.5*,/,/,7.1,-16.7,
CCc1ccc2[nH]c(=O)c(CN(Cc3ccco3)C(=S)NCC3CCCO3)cc2c1 (stereo unspecified),-3.5,4.8,-32.8,-21.4,49.5,19.5,/,/,
O=C(CNc1ccccc1Cl)N/N=C1\CCCc2ccccc21,0.0,10.9,-3.5,5.8,24.5,2.6,/,/,
